Measurements: ChEMBL document CHEMBL4387704, “Design, synthesis and biological evaluation of novel isoindolinone derivatives as potent histone deacetylase inhibitors” (Eur J Med Chem, 2019)
The source made the active and inactive calls. No cut-off for these calls is given here.

What was measured:
[1] = system: U-251; test: Growth inhibition of human U251 cells assessed as cell growth inhibition at 10 uM incubated for 48 hrs by sulforhodamine B assay; assay type: functional; details: U-251, 48 h, read-out: GI
[2] = Metabolic stability in rat liver microsomes assessed as half life at 1 uM preincubated for 10 mins followed by NADPH addition measured upto 60 mins by LC-MS/MS analysis; assay type: ADME, Microsome
Outline: (§1)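 Liver microsomes from male SD rat, dog or human at 0.5 mg/mL in 100 mM potassium phosphate pH 7.4 with 1 μM compound. Prewarmed 37 °C 10 min, started with 1 mM NADPH. Stopped at 0, 5, 10, 20, 40, 60 min with cold methanol containing glibenclamide internal standard; supernatant by LC–MS/MS; T1/2 and CLint derived.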

[3] = system: HCT-116; test: Growth inhibition of human HCT116 cells assessed as cell growth inhibition at 10 uM incubated for 48 hrs by sulforhodamine B assay; assay type: functional; details: HCT-116, 48 h, read-out: GI
[4] = molecular target: Histone deacetylase 1 (Homo sapiens, UniProt Q13547); test: Inhibition of HDAC1 (unknown origin) using Fluor de Lys substrate by fluorescence assay relative to control; details: read-out: IC50
Histone deacetylase 1, sequence (Q13547 whole entry): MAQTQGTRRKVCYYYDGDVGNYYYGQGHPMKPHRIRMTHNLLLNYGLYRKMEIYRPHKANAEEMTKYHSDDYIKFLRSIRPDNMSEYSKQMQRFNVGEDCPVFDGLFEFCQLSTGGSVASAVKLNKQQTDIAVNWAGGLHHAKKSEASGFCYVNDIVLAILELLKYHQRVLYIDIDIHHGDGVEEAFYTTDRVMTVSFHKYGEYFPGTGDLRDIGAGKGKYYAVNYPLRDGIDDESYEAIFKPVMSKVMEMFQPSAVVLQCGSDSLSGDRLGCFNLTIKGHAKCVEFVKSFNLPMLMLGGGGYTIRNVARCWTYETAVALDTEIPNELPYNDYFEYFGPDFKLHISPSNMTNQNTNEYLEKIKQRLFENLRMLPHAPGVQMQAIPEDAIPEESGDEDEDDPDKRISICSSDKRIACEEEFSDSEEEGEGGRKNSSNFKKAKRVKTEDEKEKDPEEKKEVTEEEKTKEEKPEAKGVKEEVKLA

[5] = Metabolic stability in human liver microsomes assessed as half life at 1 uM preincubated for 10 mins followed by NADPH addition measured upto 60 mins by LC-MS/MS analysis; assay type: ADME, Microsome; outline: as §1
[6] = system: MCF7; test: Antiproliferative activity against human MCF7 assessed as reduction in cell viability measured after 72 hrs using alamar blue based fluorescence method; assay type: functional; details: MCF7, 72 h
Outline: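 HCT116 and MCF-7 grown in McCoy's 5A with 10% FBS and penicillin/streptomycin at 37 °C, 5% CO2. Cells plated in 96-well format and exposed to drug for 72 h. Alamar blue (1 mM solution) added, incubated 5–6 h, fluorescence read at 530/590 nm.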

[7] = system: NCI-H23; test: Growth inhibition of human NCI-H23 cells assessed as cell growth inhibition at 10 uM incubated for 48 hrs by sulforhodamine B assay; assay type: functional; details: NCI-H23, 48 h, read-out: GI
[8] = system: NCI-H460; test: Growth inhibition of human NCI-H460 assessed as cell growth inhibition at 10 uM incubated for 48 hrs by sulforhodamine B assay; assay type: functional; details: NCI-H460, 48 h, read-out: GI
[9] = molecular target: Class 1 histone deacetylase (Homo sapiens) (UniProt Q13547+O15379+Q92769+Q9BY41); test: Inhibition of class I HDAC in human MCF7 cells assessed as increase in cellular histone H3 acetylation levels incubated for 24 hrs by Western blot; assay type: cell-based
Class 1 histone deacetylase (Homo sapiens), sequence (O15379 whole entry, looked up): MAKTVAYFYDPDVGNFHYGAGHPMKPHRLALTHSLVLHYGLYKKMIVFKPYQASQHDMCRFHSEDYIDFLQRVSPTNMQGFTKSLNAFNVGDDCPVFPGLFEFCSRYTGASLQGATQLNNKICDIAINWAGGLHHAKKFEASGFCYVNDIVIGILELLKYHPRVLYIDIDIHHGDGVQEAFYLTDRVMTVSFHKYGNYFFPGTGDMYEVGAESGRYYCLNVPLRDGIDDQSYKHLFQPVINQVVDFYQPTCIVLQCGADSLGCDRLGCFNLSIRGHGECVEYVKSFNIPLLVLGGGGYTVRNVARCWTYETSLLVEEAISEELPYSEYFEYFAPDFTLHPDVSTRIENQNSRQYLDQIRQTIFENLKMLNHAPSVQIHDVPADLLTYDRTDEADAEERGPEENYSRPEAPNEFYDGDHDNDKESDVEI
Class 1 histone deacetylase (Homo sapiens), sequence (Q13547 whole entry, looked up): as the sequence (Q13547 whole entry) above
Class 1 histone deacetylase (Homo sapiens), sequence (Q92769 whole entry, looked up): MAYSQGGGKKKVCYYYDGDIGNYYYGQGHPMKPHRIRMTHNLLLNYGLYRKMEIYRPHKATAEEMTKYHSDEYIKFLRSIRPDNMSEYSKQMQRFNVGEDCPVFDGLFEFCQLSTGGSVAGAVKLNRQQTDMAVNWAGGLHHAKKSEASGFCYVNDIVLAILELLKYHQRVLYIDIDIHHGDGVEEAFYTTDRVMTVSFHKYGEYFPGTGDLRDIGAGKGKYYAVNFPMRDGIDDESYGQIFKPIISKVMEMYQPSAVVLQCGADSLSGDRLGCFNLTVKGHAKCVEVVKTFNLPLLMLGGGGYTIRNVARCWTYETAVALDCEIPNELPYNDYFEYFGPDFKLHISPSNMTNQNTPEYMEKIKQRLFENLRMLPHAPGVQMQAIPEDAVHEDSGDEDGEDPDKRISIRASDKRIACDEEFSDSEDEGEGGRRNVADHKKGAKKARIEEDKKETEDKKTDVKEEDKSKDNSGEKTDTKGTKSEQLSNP
Class 1 histone deacetylase (Homo sapiens), sequence (Q9BY41 whole entry, looked up): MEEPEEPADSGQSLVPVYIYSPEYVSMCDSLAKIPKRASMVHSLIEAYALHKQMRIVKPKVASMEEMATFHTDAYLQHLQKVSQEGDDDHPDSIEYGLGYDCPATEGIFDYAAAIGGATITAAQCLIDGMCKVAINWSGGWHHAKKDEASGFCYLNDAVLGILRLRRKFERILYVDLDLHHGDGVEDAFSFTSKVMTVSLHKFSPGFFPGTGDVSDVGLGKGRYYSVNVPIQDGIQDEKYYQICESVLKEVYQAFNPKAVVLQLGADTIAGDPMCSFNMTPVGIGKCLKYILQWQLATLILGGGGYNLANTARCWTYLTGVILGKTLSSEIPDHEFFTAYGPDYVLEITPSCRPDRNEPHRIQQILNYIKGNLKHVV
Outline: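 MCF-7 cells (1×10^6) seeded overnight, treated 24 h at 0.25, 2.5 or 25 μM. Lysed with protease inhibitor (EDTA-free); 30 µg total protein run on SDS-PAGE, blotted to nitrocellulose, probed for acetyl-H3, ECL detection.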

[10] = AUC (0 to infinity) in Sprague-Dawley rat at 10 mg/kg, po by LC-MS/MS analysis; assay type: ADME, organism-based; parameters: dose 10 mg/kg, time infinity, route oral; details: in vivo
Outline: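 Male SD rats, 199-214 g, three per route. Single iv dose of 1 mg/kg or oral dose of 10 mg/kg. About 200 μL blood drawn from the jugular vein into heparinized tubes at set times, then spun to plasma. 30 μL plasma precipitated with CH3CN containing verapamil and glibenclamide as internal standards. Plasma drug level measured by LC-MS/MS.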

[11] = molecular target: Histone deacetylase 5 (Homo sapiens) (UniProt Q9UQL6); test: Inhibition of HDAC5 (unknown origin) using Fluor de Lys substrate by fluorescence assay relative to control
Histone deacetylase 5 (Homo sapiens), sequence (Q9UQL6 whole entry, canonical isoform): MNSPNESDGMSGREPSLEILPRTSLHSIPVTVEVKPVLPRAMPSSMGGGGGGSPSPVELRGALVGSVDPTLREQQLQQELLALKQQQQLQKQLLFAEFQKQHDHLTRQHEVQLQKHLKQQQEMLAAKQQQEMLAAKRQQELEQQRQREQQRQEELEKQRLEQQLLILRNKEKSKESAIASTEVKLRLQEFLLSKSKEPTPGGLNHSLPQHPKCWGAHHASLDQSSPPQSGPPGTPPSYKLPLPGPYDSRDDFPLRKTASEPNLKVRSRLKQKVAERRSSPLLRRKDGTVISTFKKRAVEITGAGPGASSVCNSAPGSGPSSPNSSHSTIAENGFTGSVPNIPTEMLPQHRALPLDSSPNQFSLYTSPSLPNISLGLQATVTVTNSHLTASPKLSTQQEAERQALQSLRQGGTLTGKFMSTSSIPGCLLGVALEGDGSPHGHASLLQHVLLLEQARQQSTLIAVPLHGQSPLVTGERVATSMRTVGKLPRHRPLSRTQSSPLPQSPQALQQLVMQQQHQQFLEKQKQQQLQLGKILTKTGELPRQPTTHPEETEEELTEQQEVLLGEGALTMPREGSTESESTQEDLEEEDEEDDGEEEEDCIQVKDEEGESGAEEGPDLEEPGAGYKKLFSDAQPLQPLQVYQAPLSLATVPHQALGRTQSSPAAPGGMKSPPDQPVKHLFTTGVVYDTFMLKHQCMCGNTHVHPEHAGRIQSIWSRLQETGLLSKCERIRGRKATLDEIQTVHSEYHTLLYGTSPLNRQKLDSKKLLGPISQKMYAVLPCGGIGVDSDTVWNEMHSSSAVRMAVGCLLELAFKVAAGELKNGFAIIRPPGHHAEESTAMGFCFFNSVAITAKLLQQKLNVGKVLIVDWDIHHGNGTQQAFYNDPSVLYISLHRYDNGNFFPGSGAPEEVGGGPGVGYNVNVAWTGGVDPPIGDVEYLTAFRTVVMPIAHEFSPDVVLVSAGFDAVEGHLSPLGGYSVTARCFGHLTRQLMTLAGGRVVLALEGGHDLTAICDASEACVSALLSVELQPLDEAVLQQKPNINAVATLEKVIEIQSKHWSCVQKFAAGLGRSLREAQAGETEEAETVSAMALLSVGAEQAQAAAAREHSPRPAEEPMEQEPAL
Outline: (§2)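 Recombinant HDAC isoform assays run by a contract lab. Compounds in DMSO, 10-dose IC50 mode, 3-fold serial dilution from 50 μM. Duplicate runs; IC50 from curve fitting.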

[12] = system: LOX IMVI; test: Growth inhibition of human LOXIMVI cells assessed as cell growth inhibition at 10 uM incubated for 48 hrs by sulforhodamine B assay; assay type: functional; details: read-out: GI
[13] = system: OVCAR-5; test: Growth inhibition of human OVCAR5 cells assessed as cell growth inhibition at 10 uM incubated for 48 hrs by sulforhodamine B assay; assay type: functional; details: OVCAR-5, 48 h, read-out: GI
[14] = system: SK-MEL-28; test: Growth inhibition of human SK-MEL-28 cells assessed as cell growth inhibition at 10 uM incubated for 48 hrs by sulforhodamine B assay; assay type: functional; details: SK-MEL-28, 48 h, read-out: GI
[15] = system: RPMI-8226; test: Growth inhibition of human RPMI8226 cells assessed as cell growth inhibition at 10 uM incubated for 48 hrs by sulforhodamine B assay; assay type: functional; details: RPMI-8226, 48 h, read-out: GI
[16] = molecular target: Histone deacetylase 4 (Homo sapiens) (UniProt P56524); test: Inhibition of HDAC4 (unknown origin) using Fluor de Lys substrate by fluorescence assay relative to control; outline: as §2
Histone deacetylase 4 (Homo sapiens), sequence (P56524 whole entry): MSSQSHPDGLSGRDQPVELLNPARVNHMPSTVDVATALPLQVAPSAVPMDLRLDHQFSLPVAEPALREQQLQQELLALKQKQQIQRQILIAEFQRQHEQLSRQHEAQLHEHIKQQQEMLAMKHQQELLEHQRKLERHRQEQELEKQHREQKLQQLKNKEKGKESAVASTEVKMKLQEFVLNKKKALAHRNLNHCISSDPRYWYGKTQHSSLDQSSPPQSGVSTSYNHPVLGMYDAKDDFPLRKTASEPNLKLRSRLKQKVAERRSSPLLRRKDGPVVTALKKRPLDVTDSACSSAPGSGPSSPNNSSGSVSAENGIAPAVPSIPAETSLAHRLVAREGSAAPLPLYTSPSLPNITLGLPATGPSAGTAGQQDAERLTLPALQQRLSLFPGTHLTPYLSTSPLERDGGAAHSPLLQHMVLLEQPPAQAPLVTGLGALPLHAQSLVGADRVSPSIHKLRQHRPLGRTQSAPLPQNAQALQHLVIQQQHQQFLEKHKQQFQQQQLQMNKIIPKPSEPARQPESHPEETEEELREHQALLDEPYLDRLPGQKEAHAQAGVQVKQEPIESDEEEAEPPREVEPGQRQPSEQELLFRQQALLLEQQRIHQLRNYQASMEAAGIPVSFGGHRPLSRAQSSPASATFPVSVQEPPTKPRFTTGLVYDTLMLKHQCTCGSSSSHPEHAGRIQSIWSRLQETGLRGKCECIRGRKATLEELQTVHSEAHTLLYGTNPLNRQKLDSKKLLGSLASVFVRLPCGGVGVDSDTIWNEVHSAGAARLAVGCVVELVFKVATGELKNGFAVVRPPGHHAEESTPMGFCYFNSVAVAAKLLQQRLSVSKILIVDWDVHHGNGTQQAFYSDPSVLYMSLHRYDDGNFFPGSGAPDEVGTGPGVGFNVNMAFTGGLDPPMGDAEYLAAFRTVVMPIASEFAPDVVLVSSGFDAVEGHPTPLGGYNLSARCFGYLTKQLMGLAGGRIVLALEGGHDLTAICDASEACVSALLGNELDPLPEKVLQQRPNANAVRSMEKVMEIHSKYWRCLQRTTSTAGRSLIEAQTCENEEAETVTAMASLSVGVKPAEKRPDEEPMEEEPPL

[17] = system: KM12; test: Growth inhibition of human KM12 cells assessed as cell growth inhibition at 10 uM incubated for 48 hrs by sulforhodamine B assay; assay type: functional; details: KM12, 48 h, read-out: GI
[18] = Metabolic stability in rat liver microsomes assessed as internal clearance at 1 uM preincubated for 10 mins followed by NADPH addition measured upto 60 mins by LC-MS/MS analysis; assay type: ADME, Microsome; details: read-out: CLH; outline: as §1
[19] = system: SF-539; test: Growth inhibition of human SF539 cells assessed as cell growth inhibition at 10 uM incubated for 48 hrs by sulforhodamine B assay; assay type: functional; details: SF-539, 48 h, read-out: GI
[20] = system: OVCAR-4; test: Growth inhibition of human OVCAR4 cells assessed as cell growth inhibition at 10 uM incubated for 48 hrs by sulforhodamine B assay; assay type: functional; details: OVCAR-4, 48 h, read-out: GI
[21] = system: Malme-3M; test: Growth inhibition of human MALME-3M cells assessed as cell growth inhibition at 10 uM incubated for 48 hrs by sulforhodamine B assay; assay type: functional; details: read-out: GI
[22] = Oral bioavailability in Sprague-Dawley rat at 10 mg/kg by LC-MS/MS analysis; assay type: ADME, organism-based; details: in vivo
Outline: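 Male SD rats (199-214 g), three per route, single dose 1 mg/kg iv or 10 mg/kg po. Jugular blood (~200 μL) into heparinized tubes at set times; plasma by centrifugation, protein precipitation with acetonitrile containing verapamil and glibenclamide; drug measured by LC-MS/MS.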

[23] = system: HL-60(TB); test: Growth inhibition of human HL-60(TB) cells assessed as cell growth inhibition at 10 uM incubated for 48 hrs by sulforhodamine B assay; assay type: functional; details: HL-60, 48 h, read-out: GI
[24] = system: SR; test: Growth inhibition of human SR cells assessed as cell growth inhibition at 10 uM incubated for 48 hrs by sulforhodamine B assay; assay type: functional; details: read-out: GI
[25] = system: HL-60; test: Antiproliferative activity against human HL60 assessed as reduction in cell viability measured after 72 hrs using alamar blue based fluorescence method; assay type: functional; details: HL-60, 72 h
Outline: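 Leukemia lines grown in IMDM with penicillin/streptomycin, HL-60 with 20% FBS and K562 with 10% FBS, at 37 °C, 5% CO2. Cells in 96-well plates exposed to drug for 72 h. Alamar blue (1 mM solution) added for 5–6 h, fluorescence read at 530/590 nm.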

[26] = system: MDA-MB-231; test: Growth inhibition of human MDA-MB-231 cells assessed as cell growth inhibition at 10 uM incubated for 48 hrs by sulforhodamine B assay; assay type: functional; details: MDA-MB-231, 48 h, read-out: GI

`Nc1cc(F)ccc1NC(=O)c1ccc(CNC(=O)/C=C2\NC(=O)c3ccccc32)cc1` gave an inhibition of growth at 10 µM [1] of 35.9%, a half-life at 1 µM [2] of 2.02 h and an inhibition of growth at 10 µM [3] of 73.3%. The IC50 [4] was 65.1 nM, the half-life at 1 µM [5] was 4.87 h and the IC50 [6] was 14600 nM. For the same compound, the inhibition of growth at 10 µM [7] was 26.5%, the inhibition of growth at 10 µM [8] was 26.8% and the inhibition [9] was “Dose-dependent effect”. For the same compound, the AUC(0-inf) [10] was 1740 ng·h/mL, the inhibition [11] was “inactive” and the inhibition of growth at 10 µM [12] was 15.7%. The inhibition of growth at 10 µM [13] was 36.4%, the inhibition of growth at 10 µM [14] was 33.8% and the inhibition of growth at 10 µM [15] was 59.8%. For the same compound, the inhibition [16] was “inactive”, the inhibition of growth at 10 µM [17] was 26.9% and the microsomal CLint at 1 µM [18] was 11.7 µL/min/mg. The inhibition of growth at 10 µM [19] was 44.8%, the inhibition of growth at 10 µM [20] was 21.3% and the inhibition of growth at 10 µM [21] was 52.6%. For the same compound, the bioavailability [22] was 16%, the inhibition of growth at 10 µM [23] was 84% and the inhibition of growth at 10 µM [24] was 57.6%. For the same compound, the IC50 [25] was 373 nM and the inhibition of growth at 10 µM [26] was 22.4%.
